# Test results from publication PMC5159300 (Cell chemical biology, 2016).
# Like-named read-outs stand apart in the source and are kept apart here.
# What was measured:
# cytochrome bc1 [1] = target: cytochrome bc1 (Saccharomyces cerevisiae, UniProt P00163); experiment: Cytochrome bc1 enzymatic activity in purified yeast mitochondria; format: biochemical; conditions: read-out: IC50 cytochrome bc1 inhibition; S. cerevisiae mitochondria, wild type
# cytochrome bc1 [2] = target: cytochrome bc1 (Candida albicans, UniProt P0C8L0); experiment: Cytochrome bc1 enzymatic activity in purified C. albicans mitochondria; format: biochemical; conditions: for Extent of inhibition of C. albicans cytochrome bc1 activity: maximal effect
# Chain of cytochrome bc1 (Candida albicans, UniProt P0C8L0) (P0C8L0 whole entry): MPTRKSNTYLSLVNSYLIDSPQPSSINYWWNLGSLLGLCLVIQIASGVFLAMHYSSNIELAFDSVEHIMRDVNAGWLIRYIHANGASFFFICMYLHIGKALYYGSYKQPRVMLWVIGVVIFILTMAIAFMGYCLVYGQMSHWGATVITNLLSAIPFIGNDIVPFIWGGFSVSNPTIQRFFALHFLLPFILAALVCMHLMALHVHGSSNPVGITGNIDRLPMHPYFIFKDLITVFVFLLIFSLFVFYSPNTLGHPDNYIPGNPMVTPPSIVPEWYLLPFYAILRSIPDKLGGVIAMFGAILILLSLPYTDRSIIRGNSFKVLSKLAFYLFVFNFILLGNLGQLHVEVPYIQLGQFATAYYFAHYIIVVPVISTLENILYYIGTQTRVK
# S. cerevisiae (BY4741) = format: cell-based
# C. albicans (SC5314) = experiment: C. albicans growth in media with glucose or glycerol as carbon source; format: cell-based, Candida albicans
# How it was run: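 Growth compared in synthetic medium of yeast nitrogen base with complete amino acid supplement, containing either 2% glucose or 2% glycerol as carbon source. Data pooled from two independent experiments.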
# Plasma stability = format: in vitro ADME, human
# [3] = Mouse liver microsome stability; format: in vitro ADME; conditions: 15 minute incubation at 37 C
# Solubility limit = format: physicochemical
# human cytochrome bc1 [4] = target: T1, human cytochrome bc1 (Homo sapiens, UniProt P00156); conditions: human IC50 versus C. albicans homolog IC50
# C. albicans CaCi-2 = format: cell-based, Candida albicans; conditions: in the presence of fluconazole; SAR statement
# [5] = test system: C. albicans wild-type (SC5314); experiment: Emergence of fluconazole-resistant colonies on agar plates; format: cell-based, Candida albicans
# C. albicans SC5314 [6] = experiment: Clonogenic survival in liquid culture; format: cell-based, Candida albicans; conditions: for Effect on growth and viability as single agent: 32 mg/L fluconazole alone or 10 μM Inz-5 alone
# C. albicans SC5314 [7] = experiment: Diffusion halo assay on agar plates with various carbon sources; format: cell-based, Candida albicans; conditions: 10 μg disc
# How it was run: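 SC5314 cells were spread on agar plates with different carbon sources. These included 80% fetal bovine serum as nutrient source (~0.1-0.2% glucose), high (2%) glucose, galactose and non-fermentable sources. A filter disc carried 10 μg test compound in DMSO or DMSO alone. The zone of growth inhibition was scored.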
# C. albicans = experiment: Co-culture of C. albicans with mouse bone-marrow-derived macrophages; format: cell-based, Candida albicans; conditions: 5 μM
# Scedosporium prolificans = experiment: Single-agent growth inhibition of Scedosporium prolificans; format: cell-based; conditions: enhanced under respiratory growth conditions
# Aspgerillus terreus = experiment: Single-agent growth inhibition of Aspgerillus terreus; format: cell-based; conditions: enhanced under respiratory growth conditions
# Rhizopus oryzae = experiment: Single-agent growth inhibition of Rhizopus oryzae; format: cell-based; conditions: enhanced under respiratory growth conditions
# HepG2 cells = experiment: Mammalian cell respiration toxicity; format: cell-based; conditions: Homo sapiens, HepG2, read-out: IC50 toxicity to respiring HepG2 cells
# How it was run: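 HepG2 cells were passaged in high-glucose DMEM, washed and resuspended in glucose-free DMEM with 10 mM galactose to force respiration, then seeded at 10,000 cells/well. After 72 hr with test compound, cellular ATP was measured by luminescent assay (reagent at 1:5 dilution) as a proxy for growth. IC50 was averaged from at least 2 independent experiments.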
# malarial cytochrome B = conditions: ref Hughes et al., 1998; cited from earlier work
# human cytochrome bc1 [8] = target: T1, human cytochrome bc1; experiment: biochemical
# [9] = test system: C. albicans CaCi-2 and rip1Δ/Δ; experiment: Mouse systemic infection; format: in vivo, Balb/C mice; conditions: low inoculum of CaCi-2 or rip1Δ/Δ; fluconazole 24 mg/kg IP for 3 days
# [10] = media containing glycerol as the sole carbon source
smiles,measurement,setting,value
COC(=O)Cn1nc(-c2ccccc2)c2ccccc21 [Inz-1],IC50,cytochrome bc1 [1],2500 nM
same,Extent of inhibition of C. albicans cytochrome bc1 activity,cytochrome bc1 [2],significant residual activity
same,Resistance conferred by L275S mutation,S. cerevisiae (BY4741); cytochrome B L275S mutant,confer resistance
same,Resistance conferred by P270L mutation,S. cerevisiae (BY4741); cytochrome B P270L mutant,confer resistance
same,Growth inhibition,S. cerevisiae (BY4741); glucose media,only mildly slowing growth
same,Growth inhibition,S. cerevisiae (BY4741); [10],potently inhibited growth
same,Resistance conferred by G143A mutation,"S. cerevisiae (BY4741); yeast cytochrome B G143A mutant, respiratory growth",strong resistance
same,Growth inhibition,C. albicans (SC5314); glucose media,only mildly slowing growth
same,Growth inhibition,C. albicans (SC5314); [10],potently inhibited growth
same,Plasma stability,Plasma stability; incubation of 1 hour at 37 C in human plasma,fully degraded
same,Compound remaining in mouse liver microsomes,[3],< 1%
same,Solubility limit,Solubility limit,32 µM
same,Fold higher IC50 for human than for C. albicans cytochrome bc1,human cytochrome bc1 [4],5.6 fold
COC(=O)Cn1nc(-c2cc(C(F)(F)F)ccc2F)c2ccccc21 [Inz-2],Potency against the fungal enzyme,cytochrome bc1 [2]; compared with Inz-1,significant enhancement of potency
COC(=O)Cn1nc(-c2ccccc2)c2cccc(C)c21 [Inz-3],Activity against Candida proliferation,C. albicans CaCi-2,beneficial to both the activity and the selectivity
Cc1cccc2c(-c3cc(C(F)(F)F)ccc3F)nn(Cc3nnn(C)n3)c12 [Inz-5],Activity against Candida proliferation,C. albicans CaCi-2,sub-micromolar activity
same,Extent of inhibition of C. albicans cytochrome bc1 activity,cytochrome bc1 [2],complete inhibition
same,Plasma stability,Plasma stability; 3 hours of incubation in human serum,fully recovered
same,Compound remaining in mouse liver microsomes,[3],19.5%
same,Effect on colonies,[5]; 10 μM Inz-5 alone,"reduced colony size, but no reduction in the total number of colonies"
same,Effect on emergence of resistant colonies,[5]; 10 μM Inz-5 in combination with 64 mg/L fluconazole,completely abrogated the emergence of resistant colonies
same,Reduction of the number of viable colonies,C. albicans SC5314 [6]; 10 μM Inz-5 in combination with 32 mg/L fluconazole,97%
same,Effect on growth and viability as single agent,C. albicans SC5314 [6],partially slowed growth
same,Growth inhibition in halo assay,C. albicans SC5314 [7]; 80% fetal bovine serum as the nutrient source,slight growth inhibition
same,Growth inhibition in halo assay,"C. albicans SC5314 [7]; amino acids, lactate, or acetate as the carbon source",potent and profound growth inhibition
same,Growth inhibition in halo assay,C. albicans SC5314 [7]; galactose,moderate growth inhibition
same,Growth inhibition in halo assay,C. albicans SC5314 [7]; high glucose,very little growth inhibition
same,Fungal growth in the presence of macrophages,C. albicans; 14-hour co-culture,sharply curtailed fungal growth
same,Escape of C. albicans from macrophages,C. albicans; 2 hours,remained trapped in the phagosome
same,Growth inhibition as a single agent,Scedosporium prolificans,promising growth inhibition
same,Growth inhibition as a single agent,Aspgerillus terreus,promising growth inhibition
same,Growth inhibition as a single agent,Rhizopus oryzae,promising growth inhibition
Cn1nnc(Cn2nc(-c3ccccc3)c3ccccc32)n1 [Inz-34],Activity against Candida proliferation,C. albicans CaCi-2,retained activity
c1ccc(-c2nn(Cc3cnccn3)c3ccccc23)cc1 [Inz-37],Activity against Candida proliferation,C. albicans CaCi-2,retained activity
O=C1C(O)=C([C@H]2CC[C@H](c3ccc(Cl)cc3)CC2)C(=O)c2ccccc21 [atovaquone],IC50,HepG2 cells,12700 nM
same,Potency against the malarial cytochrome B,malarial cytochrome B,low nanomolar potency
same,IC50,human cytochrome bc1 [8],1800 nM
"OC(Cn1cncn1)(Cn1cncn1)c1ccc(F)cc1F [fluconazole, reference compound]",Rate of emergence of resistant colonies,[5]; 64 mg/L fluconazole alone,~ 0.5%
same,Effect on growth and viability as single agent,C. albicans SC5314 [6],slowed growth of the wild-type strain but did not cause a decrease in viability
same,Brain fungal burden,[9],eliminated brain colonization
